These results are taken from ChEMBL document CHEMBL3526143, “Pulmonary metabolism of resveratrol: in vitro and in vivo evidence” (Drug Metab Dispos, 2013).

The nature of data set [1]: Plasma protein binding in mouse at 20 uM by equilibrium dialysis method. The format is ADME, cell-free. The following applies: read-out: PPB (converted). The method in brief: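 Equilibrium dialysis uses 5K MWCO membranes on a rotator at 37°C under 10% CO2. Thawed mouse plasma is adjusted to pH 7.4, and each analyte is tested at 20 µM; n = 3.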
A short description of data set [2]: Partial substrate inhibition in mouse lung S9 fractions treated with trans-resveratrol preincubated for 3 mins followed by PAPS addition measured after 60 mins by Eadie-Hofstee plot analysis. In kind it is ADME. The essentials: (§1)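 Sulfation uses pooled lung S9 (mouse 1 mg/ml, human 0.5 mg/ml final) with substrate at 0.01 µM–5 mM in 2% HP-β-CD, 5 mM MgCl2 and 10 mM potassium phosphate pH 6.5 at 37°C. After 3 min preincubation, 1 mM PAPS is added for 60 min, and the reaction is stopped with ascorbic acid and cold methanol. Triplicates are run, with a control lacking PAPS. Kinetics are fitted by nonlinear regression (partial substrate inhibition) after Eadie-Hofstee inspection.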

Data set [3] in a line: Partial substrate inhibition in human lung S9 fractions treated with trans-resveratrol preincubated for 3 mins followed by PAPS addition measured after 60 mins by Eadie-Hofstee plot analysis. In kind it is ADME. The essentials: as §1
The nature of data set [4]: Partial substrate inhibition in mouse lung S9 fractions treated with trans-resveratrol preincubated for 3 mins followed by UDPGA addition measured after 60 mins by Eadie-Hofstee plot analysis. In kind it is ADME. The method in brief: (§2)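 Pooled mouse lung S9 (0.5 mg/ml final) is incubated with substrate at 0.01 µM–5 mM in 2% final HP-β-CD, alamethicin 10 µg/ml, 5 mM MgCl2 and Tris-HCl 100 mM pH 7.4 at 37°C. The reaction is started with 5 mM UDPGA and stopped at 60 min with ascorbic acid and cold methanol. Triplicates are run, with a control lacking UDPGA. Data are screened on Eadie-Hofstee plots and fitted by nonlinear regression to a partial substrate inhibition model.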

A short description of data set [5]: Drug level in human lung microsomes treated with trans-resveratrol at 0.5 mM measured at 60 mins. In kind it is ADME. To be noted: 1 h, 500 µM. The essentials: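 Pooled human lung microsomes at 0.1, 0.5 and 2.5 mg/ml final, with 0.5 mM substrate in 2% final HP-β-CD, are incubated with UDPGA cofactor for 60 min. Glucuronide is quantified by LC-MS/MS, with an LOQ of 10 ng/ml.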

A short description of data set [6]: AUC (0 to infinity) in C57BL/6 mouse at 15 mg/kg, iv. Further details: time infinity, dose 15 mg/kg, route intravenous. The following applies: plasma. The format is ADME, organism-based. The method in brief:
(§3)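 Male C57BL/6 mice, 20–25 g, given a single IV dose of 15 mg/kg in 20% HP-β-CD in saline. Blood (20 µl) is drawn serially through a carotid artery cannula at 2.5–600 min, and plasma is assayed by LC-MS/MS. Noncompartmental analysis gives AUC by the linear trapezoidal rule, CL = dose/AUC0-inf, Vss = CL × MRT0-inf and t1/2 = 0.693/λ; n = 5.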

Data set [7] is described as follows: Clearance in C57BL/6 mouse at 15 mg/kg, iv. The format is ADME, organism-based. Further details: dose 15 mg/kg, route intravenous. To be noted: in vivo. The essentials: as §3
Data set [8] can be described thus: Volume of distribution at steady state in C57BL/6 mouse at 15 mg/kg, iv. In kind it is ADME, organism-based. The following applies: in vivo, read-out: Vdss. Further details: dose 15 mg/kg, route intravenous. The method in brief: as §3
The nature of data set [9]: Terminal half life in C57BL/6 mouse at 15 mg/kg, iv. The format is ADME, organism-based. Further details: dose 15 mg/kg, route intravenous. To be noted: in vivo, read-out: beta t1/2. The essentials:
as §3

Data set [10] is described as follows: Bioavailability in C57BL/6 mouse at 15 mg/kg, iv. In kind it is ADME, organism-based. The following applies: in vivo.
A short description of data set [11]: Drug metabolism in mouse lung S9 fractions assessed as trans-resveratrol-3-O-glucuronide formation preincubated for 3 mins followed by UDPGA addition measured after 60 mins by Eadie-Hofstee plot analysis. The format is ADME, tissue-based. The following applies: s9, 1 h. The method in brief: as §2
The nature of data set [12]: Drug metabolism in mouse lung S9 fractions assessed as trans-resveratrol-3-sulfate formation preincubated for 3 mins followed by PAPS addition measured after 60 mins by Eadie-Hofstee plot analysis. In kind it is ADME, tissue-based. To be noted: s9, 1 h. The essentials:
as §1

Data set [13] in a line: Drug metabolism in human lung S9 fractions assessed as trans-resveratrol-3-sulfate formation preincubated for 3 mins followed by PAPS addition measured after 60 mins by Eadie-Hofstee plot analysis. The format is ADME, tissue-based. The following applies: s9, 1 h. The essentials: as §1

Consider `O=S(=O)(O)Oc1cc(O)cc(/C=C/c2ccc(O)cc2)c1`, for which the fraction unbound at 20 µM in data set [1] is 0.128. Besides, the Ki in data set [2] amounted to 2.02 mM; in data set [3], 23.2 mM.
Consider `O=C(O)[C@H]1O[C@@H](Oc2cc(O)cc(/C=C/c3ccc(O)cc3)c2)[C@H](O)[C@@H](O)[C@@H]1O`, for which, in [1], the fraction unbound at 20 µM was 0.333. The Ki in data set [4] was 6.63 mM. This molecule yielded a Drug metabolism in data set [5] of less than 10 ng/mL.
Take `Oc1ccc(/C=C/c2cc(O)cc(O)c2)cc1` [RESVERATROL]: the fraction unbound at 20 µM in data set [1] was 0.0805. For the same molecule, in data set [6], the AUC(0-inf) is 4.92 µM·h. This molecule also returned a clearance in [7] of 280 mL/min/kg. For the same molecule, in data set [8], the Vd amounted to 34.9 L/kg. Besides, in [9], the half-life stood at 101 min. The molecule also had a bioavailability in data set [10] of 49.9%. Besides, the Km was found to be 7.34 µM in data set [11], 2690 nM in data set [12] and 4.45 µM in [13]. In addition, the Vmax in [11] worked out at 324.4 pmol/min/mg; in data set [12], 7.05 pmol/min/mg; in data set [13], 16.15 pmol/min/mg.
